Laboratory results taken from the M2OR odorant receptor database.
Changes are numbered by the printed parent chain.

Experiments:
Settings in all cases: stereoisomer not certain
OR4S2 (Homo sapiens) = target: T1, OR4S2 (Homo sapiens) (UniProt Q8NH73)
T1 sequence (whole entry): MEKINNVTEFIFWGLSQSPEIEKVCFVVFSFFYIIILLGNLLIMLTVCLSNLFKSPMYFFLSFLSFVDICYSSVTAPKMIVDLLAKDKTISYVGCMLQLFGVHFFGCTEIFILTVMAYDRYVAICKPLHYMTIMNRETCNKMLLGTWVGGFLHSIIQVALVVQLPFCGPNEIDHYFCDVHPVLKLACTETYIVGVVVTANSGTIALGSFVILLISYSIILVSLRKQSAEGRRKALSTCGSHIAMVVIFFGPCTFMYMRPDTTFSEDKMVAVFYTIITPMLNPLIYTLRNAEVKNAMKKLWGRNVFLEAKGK
In short: (§1)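 Each entry records the cell line, G-protein, co-transfected protein and tags used. Methods varied with the source, often transient luciferase assays in mammalian cell lines. A receptor–molecule pair is called responsive (active) if the original authors judged its signal statistically different from baseline and non-responsive (inactive) otherwise.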

OR4X1 (Homo sapiens) = target: T2, OR4X1 (Homo sapiens) (UniProt Q8NH49)
T2 sequence (whole entry): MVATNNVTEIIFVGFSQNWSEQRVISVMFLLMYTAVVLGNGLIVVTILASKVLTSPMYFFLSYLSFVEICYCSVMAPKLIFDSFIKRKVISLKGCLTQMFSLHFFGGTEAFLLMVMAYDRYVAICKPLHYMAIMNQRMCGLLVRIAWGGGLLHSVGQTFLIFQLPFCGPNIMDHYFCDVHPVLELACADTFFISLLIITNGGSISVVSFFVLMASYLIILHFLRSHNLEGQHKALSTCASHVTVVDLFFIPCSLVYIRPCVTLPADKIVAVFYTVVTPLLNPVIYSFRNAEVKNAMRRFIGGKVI
In short: as §1

OR4X2 (Homo sapiens) = target: T3, OR4X2 (Homo sapiens) (UniProt Q8NGF9)
T3 sequence (whole entry): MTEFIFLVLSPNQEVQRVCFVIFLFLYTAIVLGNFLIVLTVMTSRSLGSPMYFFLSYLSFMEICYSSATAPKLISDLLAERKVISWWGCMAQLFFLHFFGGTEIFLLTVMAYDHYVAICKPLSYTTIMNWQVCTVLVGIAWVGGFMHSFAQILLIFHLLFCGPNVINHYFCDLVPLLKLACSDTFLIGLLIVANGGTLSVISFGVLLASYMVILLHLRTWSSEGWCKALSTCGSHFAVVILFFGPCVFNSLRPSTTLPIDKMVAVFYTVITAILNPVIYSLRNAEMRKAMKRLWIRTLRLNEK
In short: as §1

OR51A2 (Homo sapiens) = target: T4, OR51A2 (Homo sapiens) (UniProt Q8NGJ7)
T4 sequence (whole entry): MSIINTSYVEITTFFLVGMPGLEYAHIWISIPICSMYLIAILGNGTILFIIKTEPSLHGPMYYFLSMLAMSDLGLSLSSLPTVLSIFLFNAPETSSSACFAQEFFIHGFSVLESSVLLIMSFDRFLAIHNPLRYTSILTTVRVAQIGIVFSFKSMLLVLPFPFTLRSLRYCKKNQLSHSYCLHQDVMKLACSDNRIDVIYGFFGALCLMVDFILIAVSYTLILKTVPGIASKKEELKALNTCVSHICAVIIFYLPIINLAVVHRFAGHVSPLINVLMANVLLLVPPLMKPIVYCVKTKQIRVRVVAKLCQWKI
In short: as §1

OR51A4 (Homo sapiens) = target: T5, OR51A4 (Homo sapiens) (UniProt Q8NGJ6)
T5 sequence (whole entry): T4 sequence (whole entry) with G59E, T94I, S97N, S167N, P227L, E235Q, G267R, M288T, K289N, W311R
In short: as §1

OR51A7 (Homo sapiens) = target: T6, OR51A7 (Homo sapiens) (UniProt Q8NH64)
T6 sequence (whole entry): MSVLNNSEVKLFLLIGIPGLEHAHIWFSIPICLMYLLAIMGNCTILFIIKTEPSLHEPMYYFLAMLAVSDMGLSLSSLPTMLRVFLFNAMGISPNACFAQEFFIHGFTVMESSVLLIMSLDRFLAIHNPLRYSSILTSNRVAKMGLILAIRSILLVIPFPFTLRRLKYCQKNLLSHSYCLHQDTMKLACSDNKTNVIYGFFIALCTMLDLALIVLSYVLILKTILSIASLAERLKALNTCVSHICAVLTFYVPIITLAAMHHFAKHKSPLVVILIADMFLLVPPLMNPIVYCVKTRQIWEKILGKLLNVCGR
In short: as §1

OR51B2 (Homo sapiens) = target: T7, OR51B2 (Homo sapiens) (UniProt Q9Y5P1)
T7 sequence (whole entry): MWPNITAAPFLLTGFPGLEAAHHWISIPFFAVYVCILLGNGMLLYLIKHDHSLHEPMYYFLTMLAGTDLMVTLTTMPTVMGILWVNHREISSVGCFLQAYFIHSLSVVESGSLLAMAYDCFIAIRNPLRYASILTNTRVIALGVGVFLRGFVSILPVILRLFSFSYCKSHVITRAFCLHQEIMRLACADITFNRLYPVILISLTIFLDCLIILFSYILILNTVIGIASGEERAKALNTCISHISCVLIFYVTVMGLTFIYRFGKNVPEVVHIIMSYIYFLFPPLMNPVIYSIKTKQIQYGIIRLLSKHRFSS
In short: as §1

OR51B4 (Homo sapiens) = target: T8, OR51B4 (Homo sapiens) (UniProt Q9Y5P0)
T8 sequence (whole entry): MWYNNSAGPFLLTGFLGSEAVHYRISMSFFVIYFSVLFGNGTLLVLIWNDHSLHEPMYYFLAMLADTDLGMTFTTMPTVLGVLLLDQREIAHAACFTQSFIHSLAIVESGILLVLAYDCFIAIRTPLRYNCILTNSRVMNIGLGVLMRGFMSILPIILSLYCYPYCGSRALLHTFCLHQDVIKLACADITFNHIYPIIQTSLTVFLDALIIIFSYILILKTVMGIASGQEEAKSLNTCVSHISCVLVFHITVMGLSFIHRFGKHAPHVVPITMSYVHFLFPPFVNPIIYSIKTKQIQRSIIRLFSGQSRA
In short: as §1

OR51B5 (Homo sapiens) = target: T9, OR51B5 (Homo sapiens) (UniProt Q9H339)
T9 sequence (whole entry): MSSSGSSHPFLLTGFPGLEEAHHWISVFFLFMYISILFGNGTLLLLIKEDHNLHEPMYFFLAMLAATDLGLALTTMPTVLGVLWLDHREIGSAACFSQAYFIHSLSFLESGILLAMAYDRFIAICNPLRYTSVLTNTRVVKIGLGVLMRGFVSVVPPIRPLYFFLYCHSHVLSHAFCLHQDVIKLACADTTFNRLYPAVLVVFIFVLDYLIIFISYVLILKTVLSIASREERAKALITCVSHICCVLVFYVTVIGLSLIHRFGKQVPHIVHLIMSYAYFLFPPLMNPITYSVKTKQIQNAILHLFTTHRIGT
In short: as §1

OR51B6 (Homo sapiens) = target: T10, OR51B6 (Homo sapiens) (UniProt Q9H340)
T10 sequence (whole entry): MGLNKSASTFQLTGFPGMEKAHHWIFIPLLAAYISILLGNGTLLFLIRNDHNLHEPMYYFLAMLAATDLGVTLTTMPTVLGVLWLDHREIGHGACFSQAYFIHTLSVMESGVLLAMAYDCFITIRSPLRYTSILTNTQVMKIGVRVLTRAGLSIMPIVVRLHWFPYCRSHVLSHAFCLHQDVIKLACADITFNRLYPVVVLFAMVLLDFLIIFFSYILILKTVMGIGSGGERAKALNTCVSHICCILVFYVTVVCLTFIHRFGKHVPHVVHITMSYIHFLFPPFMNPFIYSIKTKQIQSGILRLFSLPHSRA
In short: as §1

OR51D1 (Homo sapiens) = target: T11, OR51D1 (Homo sapiens) (UniProt Q8NGF3)
T11 sequence (whole entry): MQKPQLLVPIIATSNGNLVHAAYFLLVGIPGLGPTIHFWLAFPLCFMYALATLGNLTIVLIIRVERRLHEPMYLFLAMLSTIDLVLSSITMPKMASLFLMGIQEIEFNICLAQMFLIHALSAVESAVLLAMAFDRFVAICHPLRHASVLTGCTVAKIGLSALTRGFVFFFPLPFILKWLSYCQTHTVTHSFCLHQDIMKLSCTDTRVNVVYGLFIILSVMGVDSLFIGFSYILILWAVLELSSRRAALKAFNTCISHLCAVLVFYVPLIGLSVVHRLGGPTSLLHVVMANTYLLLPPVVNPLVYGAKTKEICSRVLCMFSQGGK
In short: as §1

OR51E1 (Homo sapiens) = target: T12, OR51E1 (Homo sapiens) (UniProt Q8TCB6)
T12 sequence (whole entry): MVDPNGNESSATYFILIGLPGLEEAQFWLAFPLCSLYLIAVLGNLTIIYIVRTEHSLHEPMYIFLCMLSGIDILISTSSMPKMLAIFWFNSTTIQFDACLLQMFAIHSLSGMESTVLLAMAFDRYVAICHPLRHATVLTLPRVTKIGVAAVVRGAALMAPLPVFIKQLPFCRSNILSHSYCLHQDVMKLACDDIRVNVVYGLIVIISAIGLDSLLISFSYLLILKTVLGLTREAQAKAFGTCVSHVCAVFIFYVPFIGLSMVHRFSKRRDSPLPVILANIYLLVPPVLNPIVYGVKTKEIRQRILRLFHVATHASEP
In short: as §1

OR51E2 (Homo sapiens) = target: T13, OR51E2 (Homo sapiens) (UniProt Q9H255)
T13 sequence (whole entry): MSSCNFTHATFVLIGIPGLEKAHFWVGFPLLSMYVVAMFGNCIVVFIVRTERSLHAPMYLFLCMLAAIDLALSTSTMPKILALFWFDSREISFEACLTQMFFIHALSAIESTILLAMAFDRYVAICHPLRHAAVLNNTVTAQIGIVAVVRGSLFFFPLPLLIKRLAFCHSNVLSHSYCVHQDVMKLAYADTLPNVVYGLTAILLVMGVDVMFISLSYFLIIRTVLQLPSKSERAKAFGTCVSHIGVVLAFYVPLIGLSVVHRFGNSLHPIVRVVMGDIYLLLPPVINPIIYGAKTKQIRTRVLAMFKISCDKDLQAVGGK
In short: as §1

OR51F1 (Homo sapiens) = target: T14, OR51F1 (Homo sapiens) (UniProt A6NGY5)
T14 sequence (whole entry): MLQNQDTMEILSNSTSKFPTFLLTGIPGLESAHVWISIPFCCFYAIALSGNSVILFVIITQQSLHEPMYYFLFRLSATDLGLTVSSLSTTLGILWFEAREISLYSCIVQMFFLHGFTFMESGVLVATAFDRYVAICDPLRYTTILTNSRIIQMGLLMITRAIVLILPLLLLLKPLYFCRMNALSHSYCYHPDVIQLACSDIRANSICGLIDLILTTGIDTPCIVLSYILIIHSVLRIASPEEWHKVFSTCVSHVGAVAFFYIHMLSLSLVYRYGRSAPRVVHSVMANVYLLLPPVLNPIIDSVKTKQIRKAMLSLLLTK
In short: as §1

OR51F2 (Homo sapiens) = target: T15, OR51F2 (Homo sapiens) (UniProt Q8NH61)
T15 sequence (whole entry): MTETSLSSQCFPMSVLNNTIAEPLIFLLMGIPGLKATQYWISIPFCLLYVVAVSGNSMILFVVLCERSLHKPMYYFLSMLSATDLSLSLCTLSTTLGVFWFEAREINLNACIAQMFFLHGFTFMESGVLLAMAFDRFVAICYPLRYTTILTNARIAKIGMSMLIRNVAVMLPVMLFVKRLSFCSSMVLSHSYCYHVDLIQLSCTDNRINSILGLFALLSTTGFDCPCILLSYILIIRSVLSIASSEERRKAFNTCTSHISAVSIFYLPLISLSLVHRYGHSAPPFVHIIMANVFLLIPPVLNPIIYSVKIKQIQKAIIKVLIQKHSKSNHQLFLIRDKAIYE
In short: as §1

OR51G1 (Homo sapiens) = target: T16, OR51G1 (Homo sapiens) (UniProt Q8NGK1)
T16 sequence (whole entry): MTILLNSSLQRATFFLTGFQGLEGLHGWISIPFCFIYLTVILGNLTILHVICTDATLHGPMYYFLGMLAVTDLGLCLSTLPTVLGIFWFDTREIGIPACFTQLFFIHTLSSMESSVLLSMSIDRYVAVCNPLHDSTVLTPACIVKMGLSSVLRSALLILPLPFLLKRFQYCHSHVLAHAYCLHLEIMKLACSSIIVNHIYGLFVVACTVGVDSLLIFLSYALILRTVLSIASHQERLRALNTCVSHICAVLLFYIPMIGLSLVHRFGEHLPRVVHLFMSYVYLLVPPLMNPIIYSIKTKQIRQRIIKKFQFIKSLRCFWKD
In short: as §1

OR51G2 (Homo sapiens) = target: T17, OR51G2 (Homo sapiens) (UniProt Q8NGK0)
T17 sequence (whole entry): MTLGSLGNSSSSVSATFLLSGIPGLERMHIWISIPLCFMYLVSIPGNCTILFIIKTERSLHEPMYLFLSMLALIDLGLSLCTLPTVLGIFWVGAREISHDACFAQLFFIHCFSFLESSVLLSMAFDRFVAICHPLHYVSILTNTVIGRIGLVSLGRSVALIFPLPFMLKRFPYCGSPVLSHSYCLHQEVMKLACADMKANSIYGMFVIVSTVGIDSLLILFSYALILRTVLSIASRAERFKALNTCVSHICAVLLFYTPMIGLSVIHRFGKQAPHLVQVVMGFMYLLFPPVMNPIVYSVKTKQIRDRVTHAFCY
In short: as §1

OR51I1 (Homo sapiens) = target: T18, OR51I1 (Homo sapiens) (UniProt Q9H343)
T18 sequence (whole entry): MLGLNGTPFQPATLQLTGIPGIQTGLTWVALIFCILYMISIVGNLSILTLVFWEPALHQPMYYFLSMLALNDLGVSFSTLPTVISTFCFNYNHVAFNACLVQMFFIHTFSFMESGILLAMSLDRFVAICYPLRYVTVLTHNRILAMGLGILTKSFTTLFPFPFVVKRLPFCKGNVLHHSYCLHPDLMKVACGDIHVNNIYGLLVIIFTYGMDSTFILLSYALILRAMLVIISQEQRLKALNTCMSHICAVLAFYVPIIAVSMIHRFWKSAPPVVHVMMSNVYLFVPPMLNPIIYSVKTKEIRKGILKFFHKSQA
In short: as §1

Measured: odorant receptor agonist call

CCCCCC(=O)C(C)C(C)=O (stereo not drawn)
inactive: all assays above
